Bioassay records as filed in PubChem BioAssay.
T cell HTS – T cell immune modulation candidate. hit rate 0.068% among 330,000. 2C CD8+ T cell-vesicle binding, flow cytometry; stronger effect = lower value. response (vesicle binding), % at 7 µM;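 active means response, share of CD8 T cells binding vesicles, and their 90th percentile fluorescence all below set limits, cut at about 80% in these data, passing the limit was not always enough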;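 further: values below 100% mean blocked vesicle binding to the CD8+ T cells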
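Incubation: binding step 1.5 h, 37 °C, antibody labelling 20 min, ice; system: murine 2C transgenic CD8+ T lymphocytes; technique: cytometric PE anti-B7-1 and Alexa647 anti-CD8 signals after 1% paraformaldehyde fixation; also added: QL9-charged Drosophila Ld/ICAM-1/B7-1 vesicles; control set: naked versus QL9-loaded vesicles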
CHT inh – human CHT choline transport inhibition | hit rate 0.86% among 310,000 | B-score at 10 µM | AID 488975 | Q9GZV3 | CHT-expressing cells, membrane potential dye, choline response; stronger effect = lower value;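 active means B-score over 3 SD under the library average, and starting fluorescence ratio not unusually high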;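 further: choline stimulus applied at its EC90 after an EC20 pre-addition; B-score computed on integrated fluorescence ratio after choline addition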
Target sequence (Q9GZV3 whole entry, looked up): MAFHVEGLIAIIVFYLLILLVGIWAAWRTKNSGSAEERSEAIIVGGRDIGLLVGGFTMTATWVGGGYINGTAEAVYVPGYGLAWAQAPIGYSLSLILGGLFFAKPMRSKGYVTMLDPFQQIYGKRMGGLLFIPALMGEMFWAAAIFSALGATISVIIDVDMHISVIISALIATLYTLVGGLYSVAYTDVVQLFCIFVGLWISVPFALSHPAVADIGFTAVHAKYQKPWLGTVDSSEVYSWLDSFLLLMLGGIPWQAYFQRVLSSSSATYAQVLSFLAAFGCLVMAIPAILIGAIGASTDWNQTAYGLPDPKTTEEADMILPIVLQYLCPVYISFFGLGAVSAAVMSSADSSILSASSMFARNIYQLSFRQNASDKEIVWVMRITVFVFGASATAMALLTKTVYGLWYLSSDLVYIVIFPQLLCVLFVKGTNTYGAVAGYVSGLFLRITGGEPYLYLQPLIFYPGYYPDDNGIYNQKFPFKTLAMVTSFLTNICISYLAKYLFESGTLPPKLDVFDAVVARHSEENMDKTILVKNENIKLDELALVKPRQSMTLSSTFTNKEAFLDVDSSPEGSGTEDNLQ
CHT PAM – allosterically activates the human high affinity choline transporter; Q9GZV3; CHT-expressing cells, membrane potential dye, choline EC20; stronger effect = higher value; LV-AA mutant CHT in HEK293 cells; B-score at 10 µM; hit rate 0.49% among 310,000; AID 488977;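 active means initial fluorescence not abnormally high and integrated response B-score, plate-corrected, over 3 SD above library mean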
VLA-4 inh – inhibition in a human VLA-4 binding assay. P13612. VLA-4 expressing cells, ligand binding flow cytometry. inhibition, % (about 7 µM as worked out from the volumes in the protocol). hit rate 0.2% among 330,000; in the data active means inhibition above about 50%
VLA-4 mod pick – confirmation of allosteric modulators of human VLA-4 integrin; AID 2813; U937 cells, HUTS-21 LIBS mAb binding, flow cytometry; LDV ligand present at threefold Kd; shares compounds with VLA-4 inh; hit rate 2% among 1,300; inhibition, % at 6.7 µM; in the data active means inhibition above about 40%
Of the large screens only hits and unclear results are named; the others gave an inactive call (follow-up assays come after a bar, where shown). Most compounds without a hit are left out; they make up all but 1.5% or so of the library.

O=C(C1=C(O)C(=O)N(CC2CCCO2)C1c1ccccc1)c1ccco1 (centres undefined)	none
O=C(NCc1ccc(F)cc1)C1CCCN(C(=O)NCc2ccccc2)C1 (centres undefined)	none
Cc1c(Cc2ccccc2)c(NCCN(C)C)n2c(nc3ccccc32)c1C#N	none
CCC(C)NC(=O)CC(NS(=O)(=O)c1ccc(Cl)cc1)c1ccco1 (centres undefined)	VLA-4 inh 108 | VLA-4 mod pick inactive
CC(C)NC(=O)CCCC(=O)NC(C)C	none | VLA-4 mod pick inactive
CC(C)(C)[C@H]1C=C(C(=O)Nc2ccccc2)O[C@@H](OCCCCO)C1	none | VLA-4 mod pick inactive
Cc1ccc(NC(=O)/C(Cl)=C/c2ccccc2)cc1C	none
Cc1ccc(NC(=O)CN2CCc3cc4c(cc3C2)OCCCO4)cc1C	none
CCOc1ccc(NC(=O)C2CC(=O)N(c3ccccc3F)C2)cc1 (centres undefined)	none
Cc1cc(OC(=O)c2cc(F)c(F)cc2Cl)nc(C)n1	VLA-4 inh 63 | VLA-4 mod pick inactive
O=C(Nc1nnc(-c2cccs2)s1)c1cccc(F)c1	none
CCCOc1ncnc2c1[nH]c1ccc(OC)cc12	none | VLA-4 mod pick inactive
Cc1cccc(N(CC(=O)Nc2c(C)n(C)n(-c3ccccc3)c2=O)S(C)(=O)=O)c1	none | VLA-4 mod pick inactive
O=C(Oc1ccc(F)cc1C(=O)/C=C/c1cccs1)c1cccc([N+](=O)[O-])c1	VLA-4 inh 50 | VLA-4 mod pick 41
COc1ccccc1-c1sc2cc3c(cc2c1-c1ccc(OCCN2CCCCC2)cc1)OCO3	none (no result: CHT inh, CHT PAM) | VLA-4 mod pick inactive
COC(=O)C(C)Oc1ccc(Oc2nc(Cl)ccc2Cl)cc1 (centres undefined)	VLA-4 inh 52 | VLA-4 mod pick inactive
N#CCCN(C(=O)COC(=O)c1cc(=O)c2ccccc2o1)c1ccccc1	none (no result: CHT inh, CHT PAM)
COc1ccc(C(CC(=O)Nc2ccc(F)cc2)c2ccccc2)cc1 (centres undefined)	none
CC(C)CCNC(=O)CN(C(=O)CCC(=O)Nc1nccs1)C1CCCCC1	none
Clc1cc(CSc2ccccc2)nc(-c2ccccc2)n1	VLA-4 inh 94 | VLA-4 mod pick inactive
O=C(/C=C/c1ccccc1[N+](=O)[O-])NCCCn1ccnc1	VLA-4 inh 62 | VLA-4 mod pick inactive
O=C(c1cc(-c2ccncc2)nc2ccccc12)N1CCN(c2ncccn2)CC1	none (no result: CHT inh, CHT PAM) | VLA-4 mod pick inactive
O=C(CN1C(=O)NC2(CCCC2)C1=O)Nc1cccc(-c2nnc3n2CCCCC3)c1	none
CC1(C)c2ccccc2-n2c1cc1oc(=O)cc(O)c1c2=O	none
CCCn1c(N)c(C(=O)CN(C)CC(=O)Nc2c(Cl)cccc2Cl)c(=O)[nH]c1=O	none (no result: CHT inh, CHT PAM)
CC1CN(C(=O)CCC(=O)N2CCCCC2)c2cc(Cl)ccc2O1 (centres undefined)	none
CCOC(=O)c1c(NC2=NS(=O)(=O)c3ccccc32)sc2c1CCC(C)C2 (centres undefined)	VLA-4 inh 60 | VLA-4 mod pick inactive
Cc1c(Cl)ccc2sc(NC(=O)c3ccco3)nc12	VLA-4 inh 54 | VLA-4 mod pick inactive
CN1CC(=O)Nc2ccccc2C1=O	none | VLA-4 mod pick inactive
CC1=NCCN1CCNC(=O)Nc1ccc(C(C)(C)C)cc1	none
Cc1nc(CSc2nc3[nH]ncc3c(=O)n2-c2ccccc2)cs1	none
NC(=O)CN1C(=O)C(=O)N(Cc2ccccc2)C1=O	none | VLA-4 mod pick inactive
Cc1ccc2c(c1)[nH]c1c(=O)n(CCCN3CCOCC3)cnc12	none
Cc1ccc(C)c(S(=O)(=O)Nc2ccc(C(N)=O)cc2)c1	none | VLA-4 mod pick inactive
COc1ccc(S(=O)(=O)CCC(=O)Nc2c(C)n(C)n(-c3ccccc3)c2=O)cc1	none | VLA-4 mod pick inactive
COc1ccccc1CC1CC(=O)N(c2cccc(Cl)c2C)C1=O (centres undefined)	none
OC(CN1CCCCC1)Cn1c2ccccc2c2ccccc21 (centres undefined)	none
O=C(COC(=O)c1cc(=O)[nH]c(=O)[nH]1)Nc1cccc(Cl)c1	none (no result: CHT inh, CHT PAM)
CCc1ccc(Nc2n[n+](-c3ccccc3)c(-c3cc(OC)c(OC)cc3Br)s2)cc1	none
Cc1cc(Cl)c2oc(C(=O)N(C)Cc3ccon3)c(C)c2c1	none
Cc1ccc(SC[C@H](Cc2ccccc2)N2CCN(CC(C)C)CCC2=O)cc1	none (no result: CHT inh, CHT PAM)
COc1ccc(C(CNC(=O)c2cccc(S(=O)(=O)N3CCCCC3)c2)N2CCCC2)cc1 (centres undefined)	none (no result: CHT inh, CHT PAM)
CCCCn1cc(C(C)(C)C)c(C#N)c1NC(C)=O	VLA-4 inh 50 | VLA-4 mod pick inactive
CC(CCc1ccco1)NC(=O)Cn1ncc2c1-c1ccccc1OC2 (centres undefined)	VLA-4 inh 57 | VLA-4 mod pick inactive
CCCCNC(=O)Cn1c(=O)oc2cc(S(=O)(=O)N3CC(C)CC(C)C3)ccc21 (centres undefined)	none | VLA-4 mod pick inactive
Cc1cc2cc(CCNC(=O)CCc3ccccc3)c(=O)[nH]c2cc1C	none
O=C(O)c1ccc(Nc2cc(Cl)c3nonc3c2[N+](=O)[O-])cc1	none
O=C(c1cc(-c2cccnc2)nc2ccc(Br)cc12)N1CCN(c2ncccn2)CC1	none | VLA-4 mod pick inactive
COCCSc1ccccc1C(=O)N1CCc2ccccc2C1	VLA-4 inh 52 | VLA-4 mod pick inactive
Cn1cccc1C(=O)NC(=O)COC(=O)c1ccccc1O	VLA-4 inh 55 | VLA-4 mod pick inactive
CNC(=O)/C(C#N)=C/c1c(N2CCN(c3cccc(Cl)c3)CC2)nc2c(C)cccn2c1=O	none
COc1cc2sc(-c3ccccc3OC)c(-c3ccc(OCCN4CCCCC4)cc3)c2cc1OC	none (no result: CHT inh, CHT PAM) | VLA-4 mod pick inactive
Cc1ccc2nc(Nc3ccc(C)c(C)c3)c3nncn3c2c1	none
COc1ccccc1-n1nnnc1SCC(=O)Nc1ccc(C)c(N)c1	VLA-4 inh 54 | VLA-4 mod pick inactive
COc1cccc2[nH]c3c(=O)n(CCCN4CCOCC4)cnc3c12	none | VLA-4 mod pick inactive
CN(CC(=O)Nc1ccc(F)cc1)C(=O)COC(=O)c1ccccc1	VLA-4 inh 50 | VLA-4 mod pick inactive
Cn1c(SCC(=O)NCCc2ccccc2)nnc1C1CCCCC1	none
Cc1nc2ccc(S(=O)(=O)NCC(=O)Nc3cccc(F)c3)cc2s1	none
COCCCNC(=O)c1cc(Sc2nnc(C)s2)nc2ccccc12	none
CCN1C(=O)[C@H]2[C@@H](c3ccc(-c4ccc(C(C)=O)cc4)cc3)N3CCC[C@@]3(C(=O)OC)[C@H]2C1=O	none
CN1CC(=O)Nc2ccc(Br)cc2C1=O	VLA-4 inh 52 | VLA-4 mod pick inactive
CCO[C@H]1OC(C(=O)Nc2ccccc2)=C[C@@H](C)[C@@H]1CCCO	VLA-4 inh 91 | VLA-4 mod pick inactive
CCOP(=O)(OCC)c1ccc2c(c1)C(=O)c1ccccc1CC2	none (no result: CHT inh, CHT PAM)
CCOc1ncccc1C(=O)Nc1cccc(-c2nnc3n2CCCCC3)c1	VLA-4 inh 68 | VLA-4 mod pick inactive
OC[C@H]1O[C@@H](n2cnc3c(Nc4ccccc4)ncnc32)[C@H](O)[C@@H]1O	none | VLA-4 mod pick inactive
